Assay results reported in ChEMBL document CHEMBL3132745, “Synthesis and Antimicrobial Activities of His(2-aryl)-Arg and Trp-His(2-aryl) Classes of Dipeptidomimetics” (Medchemcomm, 2014).
≈ marks a conversion by molar mass, not a printed value. Calls of active or inactive are those of the source. No rule for the calls is given here. Residues, ends and D or L forms follow the SMILES beside them. *: point of attachment. Boc = CC(C)(C)OC(=O)*; NHBn = c1ccc(CN*)cc1

How the values were obtained:
LLC-PK1 = assay: Cytotoxicity against pig LLC-PK1 cells assessed as cell viability after 48 hrs by neutral red uptake assay; format: cell-based, Sus scrofa; conditions: llc-pk1, 48 h
In short: (§1)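 Neutral red uptake assay on human cancer lines (SK-MEL, KB, BT-549, SK-OV-3) and noncancerous mammalian cells (VERO, LLC-PK1). Highest tested concentration was 10 µg/mL.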

Vero = assay: Cytotoxicity against african green monkey Vero cells assessed as cell viability after 48 hrs by neutral red uptake assay; format: cell-based; conditions: chlorocebus sabaeus; in short: as §1
SK-OV-3 = assay: Cytotoxicity against human SKOV3 cells assessed as cell viability after 48 hrs by neutral red uptake assay; format: cell-based; conditions: sk-ov-3, 48 h; in short: as §1
KB = assay: Cytotoxicity against human KB cells assessed as cell viability after 48 hrs by neutral red uptake assay; format: cell-based; in short: as §1
BT-549 = assay: Cytotoxicity against human BT549 cells assessed as cell viability after 48 hrs by neutral red uptake assay; format: cell-based; conditions: bt-549, 48 h; in short: as §1
SK-MEL = assay: Cytotoxicity against human SK-MEL cells assessed as cell viability after 48 hrs by neutral red uptake assay; format: cell-based; in short: as §1
Escherichia coli = assay: Antibacterial activity against Escherichia coli ATCC 35218 assessed as growth inhibition after 16-20 hrs by CLSI method; format: functional, organism-based
Aspergillus fumigatus = assay: Antifungal activity against Aspergillus fumigatus assessed as growth inhibition; format: functional, organism-based
Pichia kudriavzevii = assay: Antifungal activity against Candida krusei assessed as growth inhibition; format: functional, organism-based
Nakaseomyces glabratus = assay: Antifungal activity against Candida glabrata assessed as growth inhibition; format: functional, organism-based
Candida albicans = assay: Antifungal activity against Candida albicans assessed as growth inhibition; format: functional, organism-based
Cryptococcus neoformans = assay: Antifungal activity against Cryptococcus neoformans ATCC 90113 assessed as growth inhibition after 70-74 hrs by CLSI method; format: functional, organism-based
[1] = Cryptococcus neoformans, ATCC 90113, read-out: IC50
[2] = Cryptococcus neoformans, ATCC 90113

| Structure (SMILES) | Activity (LLC-PK1) [µg/mL] | Activity (Vero) [µg/mL] | Activity (SK-OV-3) [µg/mL] | Activity (KB) [µg/mL] | Activity (BT-549) [µg/mL] | Activity (SK-MEL) [µg/mL] | growth inhibition (GI) (Escherichia coli) | growth inhibition (GI) (Aspergillus fumigatus) | growth inhibition (GI) (Pichia kudriavzevii) | growth inhibition (GI) (Nakaseomyces glabratus) | growth inhibition (GI) (Candida albicans) | IC50 (Cryptococcus neoformans) | MFC (Cryptococcus neoformans) | MIC (Cryptococcus neoformans) | IC50 (Cryptococcus neoformans; [1]) [µg/mL] | MFC (Cryptococcus neoformans; [2]) [µg/mL] | MIC (Cryptococcus neoformans; [2]) [µg/mL] |
| --- | --- | --- | --- | --- | --- | --- | --- | --- | --- | --- | --- | --- | --- | --- | --- | --- | --- |
| CC(C)(C)OC(=O)N[C@@H](Cc1c[nH]c2ccccc12)C(=O)N[C@@H](Cc1c[nH]cn1)C(=O)NCc1ccccc1 (Boc-Trp-His-NHBn) | > 10 | > 10 | > 10 | > 10 | > 10 | > 10 | inactive | inactive | inactive | inactive | inactive | Not Active | inactive | inactive | – | – | – |
| COC(=O)[C@H](Cc1c[nH]c(-c2cccc3ccccc23)n1)NC(=O)[C@@H](N)Cc1c[nH]c2ccccc12 | > 10 | > 10 | > 10 | > 10 | > 10 | > 10 | inactive | inactive | inactive | inactive | inactive | – | inactive | inactive | 17.3 (≈ 35.9 µM) | – | – |
| COC(=O)[C@H](CCCNC(=N)N)NC(=O)[C@H](Cc1c[nH]c(-c2ccccc2)n1)NC(=O)OC(C)(C)C | > 10 | > 10 | > 10 | > 10 | > 10 | > 10 | inactive | inactive | inactive | inactive | inactive | – | inactive | inactive | 16.6 (≈ 33.1 µM) | – | – |
| CC(C)(C)OC(=O)N[C@@H](Cc1c[nH]c2ccccc12)C(=O)N[C@@H](Cc1c[nH]c(-c2ccc(-c3ccccc3)cc2)n1)C(=O)NCc1ccccc1 | > 10 | > 10 | > 10 | > 10 | > 10 | > 10 | inactive | inactive | inactive | inactive | inactive | Not Active | inactive | inactive | – | – | – |
| CC(C)(C)OC(=O)N[C@@H](Cc1c[nH]c2ccccc12)C(=O)N[C@@H](Cc1c[nH]c(-c2ccccc2)n1)C(=O)NCc1ccccc1 | > 10 | > 10 | > 10 | > 10 | > 10 | > 10 | inactive | inactive | inactive | inactive | inactive | Not Active | inactive | inactive | – | – | – |
| COC(=O)[C@H](Cc1c[nH]cn1)NC(=O)[C@@H](N)Cc1c[nH]c2ccccc12 (H-Trp-His-OMe) | > 10 | > 10 | > 10 | > 10 | > 10 | > 10 | inactive | inactive | inactive | inactive | inactive | Not Active | inactive | inactive | – | – | – |
| COC(=O)[C@H](CCCNC(=N)N)NC(=O)[C@@H](N)Cc1c[nH]c(-c2ccccc2)n1 | > 10 | > 10 | > 10 | > 10 | > 10 | > 10 | inactive | inactive | inactive | inactive | inactive | – | inactive | inactive | 10.6 (≈ 26.3 µM) | – | – |
| COC(=O)[C@H](Cc1c[nH]c(-c2ccc(OC)cc2)n1)NC(=O)[C@H](Cc1c[nH]c2ccccc12)NC(=O)OC(C)(C)C | > 10 | > 10 | > 10 | > 10 | > 10 | > 10 | inactive | inactive | inactive | inactive | inactive | Not Active | inactive | inactive | – | – | – |
| COC(=O)[C@H](CCCNC(=N)N)NC(=O)[C@@H](N)Cc1c[nH]c(-c2ccc(C)cc2)n1 | > 10 | > 10 | > 10 | > 10 | > 10 | > 10 | inactive | inactive | inactive | inactive | inactive | Not Active | inactive | inactive | – | – | – |
| COC(=O)[C@H](Cc1c[nH]c(-c2ccc(C)cc2)n1)NC(=O)[C@H](Cc1c[nH]c2ccccc12)NC(=O)OC(C)(C)C | > 10 | > 10 | > 10 | > 10 | > 10 | > 10 | inactive | inactive | inactive | inactive | inactive | Not Active | inactive | inactive | – | – | – |
| N[C@@H](Cc1c[nH]c2ccccc12)C(=O)N[C@@H](Cc1c[nH]cn1)C(=O)NCc1ccccc1 (H-Trp-His-NHBn) | > 10 | > 10 | > 10 | > 10 | > 10 | > 10 | inactive | inactive | inactive | inactive | inactive | Not Active | inactive | inactive | – | – | – |
| COC(=O)[C@H](Cc1c[nH]c(-c2cccc3ccccc23)n1)NC(=O)[C@H](Cc1c[nH]c2ccccc12)NC(=O)OC(C)(C)C | > 10 | > 10 | > 10 | > 10 | > 10 | > 10 | inactive | inactive | inactive | inactive | inactive | Not Active | inactive | inactive | – | – | – |
| COC(=O)[C@H](CCCNC(=N)N)NC(=O)[C@@H](N)Cc1c[nH]c(-c2ccc(OC)cc2)n1 | > 10 | > 10 | > 10 | > 10 | > 10 | > 10 | inactive | inactive | inactive | inactive | inactive | Not Active | inactive | inactive | – | – | – |
| COC(=O)[C@H](CCCNC(=N)N)NC(=O)[C@@H](N)Cc1c[nH]c(-c2ccc(C(C)(C)C)cc2)n1 | > 10 | > 10 | > 10 | > 10 | > 10 | > 10 | inactive | inactive | inactive | inactive | inactive | – | – | – | 10.2 (≈ 22.2 µM) | 20 (≈ 43.7 µM) | 20 (≈ 43.7 µM) |
| COc1ccc(-c2nc(C[C@H](NC(=O)[C@H](Cc3c[nH]c4ccccc34)NC(=O)OC(C)(C)C)C(=O)NCc3ccccc3)c[nH]2)cc1 | > 10 | > 10 | > 10 | > 10 | > 10 | > 10 | inactive | inactive | inactive | inactive | inactive | Not Active | inactive | inactive | – | – | – |
